ChEMBL document CHEMBL2016550, “Synthesis and structure-activity relationships of 1,2,4-triazolo[1,5-a]pyrimidin-7(3H)-ones as novel series of potent β isoform selective phosphatidylinositol 3-kinase inhibitors” (Bioorg Med Chem Lett, 2012)

Columns and labels:
[1] = Selectivity ratio of IC50 for PI3Kdelta to IC50 for PI3Kbeta
[2] = target: Phosphatidylinositol 4,5-bisphosphate 3-kinase catalytic subunit alpha isoform (Homo sapiens, UniProt P42336); assay: Inhibition of PI3Kalpha by continuous read time resolved fluorescence resonance energy transfer displacement assay
[3] = target: T1, Phosphatidylinositol 4,5-bisphosphate 3-kinase catalytic subunit beta isoform (Homo sapiens, UniProt P42338); assay: Inhibition of PI3Kbeta by continuous read time resolved fluorescence resonance energy transfer displacement assay
[4] = target: Phosphatidylinositol 4,5-bisphosphate 3-kinase catalytic subunit gamma isoform (Homo sapiens, UniProt P48736); assay: Inhibition of PI3Kgamma by continuous read time resolved fluorescence resonance energy transfer displacement assay
[5] = target: T2, Phosphatidylinositol 4,5-bisphosphate 3-kinase catalytic subunit delta isoform (Homo sapiens, UniProt O00329); assay: Inhibition of PI3Kdelta by continuous read time resolved fluorescence resonance energy transfer displacement assay
T2 sequence (O00329 whole entry): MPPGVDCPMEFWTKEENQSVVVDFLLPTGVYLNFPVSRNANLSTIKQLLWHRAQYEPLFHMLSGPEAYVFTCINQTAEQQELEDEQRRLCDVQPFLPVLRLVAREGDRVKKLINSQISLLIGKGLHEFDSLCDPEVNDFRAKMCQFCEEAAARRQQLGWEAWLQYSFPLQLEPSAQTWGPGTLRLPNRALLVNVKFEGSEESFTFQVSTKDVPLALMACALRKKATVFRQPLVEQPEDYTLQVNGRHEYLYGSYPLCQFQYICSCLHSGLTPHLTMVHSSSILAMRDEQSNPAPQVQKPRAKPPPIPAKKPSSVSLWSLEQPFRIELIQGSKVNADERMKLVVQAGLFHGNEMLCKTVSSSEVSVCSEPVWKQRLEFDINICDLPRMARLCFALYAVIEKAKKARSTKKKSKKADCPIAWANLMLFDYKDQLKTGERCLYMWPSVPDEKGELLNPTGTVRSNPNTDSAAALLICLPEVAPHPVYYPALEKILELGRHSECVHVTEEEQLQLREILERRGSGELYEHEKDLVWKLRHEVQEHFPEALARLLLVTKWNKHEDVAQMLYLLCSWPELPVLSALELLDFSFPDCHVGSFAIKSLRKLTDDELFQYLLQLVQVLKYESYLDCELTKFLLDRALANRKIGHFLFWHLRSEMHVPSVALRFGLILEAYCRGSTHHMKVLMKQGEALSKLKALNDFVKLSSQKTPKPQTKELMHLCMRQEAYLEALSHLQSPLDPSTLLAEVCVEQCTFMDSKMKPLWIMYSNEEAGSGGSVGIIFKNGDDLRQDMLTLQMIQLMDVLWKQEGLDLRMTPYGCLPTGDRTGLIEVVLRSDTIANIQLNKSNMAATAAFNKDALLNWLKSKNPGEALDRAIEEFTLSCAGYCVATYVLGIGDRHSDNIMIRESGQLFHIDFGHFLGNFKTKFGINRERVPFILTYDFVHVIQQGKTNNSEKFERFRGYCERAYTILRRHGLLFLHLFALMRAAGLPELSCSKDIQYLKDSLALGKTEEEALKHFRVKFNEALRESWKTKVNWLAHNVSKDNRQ

[6] = target: T1, Phosphatidylinositol 4,5-bisphosphate 3-kinase catalytic subunit beta isoform; assay: Inhibition of PI3K beta-mediated AKT phosphorylation at serine 473 in PTEN deficient human MDA-MB-468 cells after 30 mins; format: cell-based
In short: (§1)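 Breast cancer cells plated and held about 16–20 h, then exposed to compound for 30 min at 0.15% final DMSO. After a Tris wash, cells were lysed in buffer with protease and phosphatase inhibitors. Ser473-pAKT and total AKT were measured by MSD duplex immunoassay, normalised to total AKT (pAKT + AKT signal), and expressed as percent of DMSO control. IC50 from concentration-response fits; means of at least 2 experiments.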

[7] = test system: MDA-MB-468; assay: Cytotoxicity against PTEN deficient human MDA-MB-468 cells after 6 days by alamar blue assay; format: functional, cell-based
In short: (§2)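 Cells were grown anchorage-independently: a 0.6% agar/medium + 10% FBS bottom layer, cells in 0.3% agar/medium + 10% FBS, and medium + 10% FBS on top. After 16–20 h they were dosed (0.15% final DMSO) for 6 days, with a baseline plate read at dosing. Alamar Blue was added for 6 h and read as fluorescence (ex 530/em 590 nm). Signal from 0.3% Brij 35 background wells was subtracted, values were expressed as % of DMSO control, and fitted with a 4-parameter logistic.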

[8] = target: Serine/threonine-protein kinase mTOR (Homo sapiens, UniProt P42345); assay: Inhibition of mTOR
[9] = Inhibition of DNA-PK
[10] = target: T1, Phosphatidylinositol 4,5-bisphosphate 3-kinase catalytic subunit beta isoform; assay: Inhibition of PI3K beta-mediated AKT phosphorylation at serine 473 in PTEN wild type human HCC1954 cells; format: cell-based; in short: as §1
[11] = test system: HCC1954; assay: Cytotoxicity against PTEN wild type human HCC1954 cells after 6 days by alamar blue assay; format: functional, cell-based; settings: HCC1954, 144 h; in short: as §2
[12] = Clearance in rat at 0.25 mg/kg, iv; format: ADME, organism-based; set-up: dose 0.25 mg/kg, route intravenous; settings: in vivo
In short: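 Rats given a single IV dose at 0.25 mg/kg, formulated in 1% DMSO with 20% Encapsin in saline. Clearance was calculated after IV administration. Reported values are means of at least 2 experiments.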

[13] = Homo sapiens, MDA-MB-468, 144 h, read-out: EC50

Sequence of Phosphatidylinositol 4,5-bisphosphate 3-kinase catalytic subunit gamma isoform (P48736 whole entry, canonical isoform): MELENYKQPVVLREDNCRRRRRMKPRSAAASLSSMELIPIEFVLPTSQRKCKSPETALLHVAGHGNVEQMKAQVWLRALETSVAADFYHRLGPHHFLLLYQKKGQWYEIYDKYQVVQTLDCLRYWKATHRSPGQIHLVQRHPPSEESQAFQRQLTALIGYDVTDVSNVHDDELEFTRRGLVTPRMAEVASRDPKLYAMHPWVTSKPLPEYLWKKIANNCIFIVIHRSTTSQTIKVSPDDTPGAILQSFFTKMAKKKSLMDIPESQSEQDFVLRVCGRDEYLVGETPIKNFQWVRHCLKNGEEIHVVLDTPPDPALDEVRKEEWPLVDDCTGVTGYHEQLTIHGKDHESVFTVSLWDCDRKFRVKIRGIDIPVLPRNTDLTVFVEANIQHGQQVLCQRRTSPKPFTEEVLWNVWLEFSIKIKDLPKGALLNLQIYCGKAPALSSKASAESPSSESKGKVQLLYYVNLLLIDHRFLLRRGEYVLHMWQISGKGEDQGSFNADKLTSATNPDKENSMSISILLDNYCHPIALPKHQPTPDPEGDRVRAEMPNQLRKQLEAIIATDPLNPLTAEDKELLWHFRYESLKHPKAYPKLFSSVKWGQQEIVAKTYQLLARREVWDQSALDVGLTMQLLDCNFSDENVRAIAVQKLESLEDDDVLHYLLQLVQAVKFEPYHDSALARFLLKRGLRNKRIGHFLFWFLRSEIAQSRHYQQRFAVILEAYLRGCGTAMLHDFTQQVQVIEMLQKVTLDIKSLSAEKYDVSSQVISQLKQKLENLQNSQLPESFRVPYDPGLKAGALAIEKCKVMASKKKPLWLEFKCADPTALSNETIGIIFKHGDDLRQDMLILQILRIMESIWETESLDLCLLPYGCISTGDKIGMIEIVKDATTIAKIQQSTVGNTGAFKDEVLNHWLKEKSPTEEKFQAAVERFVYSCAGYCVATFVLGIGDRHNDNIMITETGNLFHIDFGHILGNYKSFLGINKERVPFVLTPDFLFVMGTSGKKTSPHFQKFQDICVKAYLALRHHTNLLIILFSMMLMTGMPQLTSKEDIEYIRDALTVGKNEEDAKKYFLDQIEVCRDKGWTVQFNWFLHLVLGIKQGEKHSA
Sequence of Phosphatidylinositol 4,5-bisphosphate 3-kinase catalytic subunit alpha isoform (P42336 whole entry, canonical isoform): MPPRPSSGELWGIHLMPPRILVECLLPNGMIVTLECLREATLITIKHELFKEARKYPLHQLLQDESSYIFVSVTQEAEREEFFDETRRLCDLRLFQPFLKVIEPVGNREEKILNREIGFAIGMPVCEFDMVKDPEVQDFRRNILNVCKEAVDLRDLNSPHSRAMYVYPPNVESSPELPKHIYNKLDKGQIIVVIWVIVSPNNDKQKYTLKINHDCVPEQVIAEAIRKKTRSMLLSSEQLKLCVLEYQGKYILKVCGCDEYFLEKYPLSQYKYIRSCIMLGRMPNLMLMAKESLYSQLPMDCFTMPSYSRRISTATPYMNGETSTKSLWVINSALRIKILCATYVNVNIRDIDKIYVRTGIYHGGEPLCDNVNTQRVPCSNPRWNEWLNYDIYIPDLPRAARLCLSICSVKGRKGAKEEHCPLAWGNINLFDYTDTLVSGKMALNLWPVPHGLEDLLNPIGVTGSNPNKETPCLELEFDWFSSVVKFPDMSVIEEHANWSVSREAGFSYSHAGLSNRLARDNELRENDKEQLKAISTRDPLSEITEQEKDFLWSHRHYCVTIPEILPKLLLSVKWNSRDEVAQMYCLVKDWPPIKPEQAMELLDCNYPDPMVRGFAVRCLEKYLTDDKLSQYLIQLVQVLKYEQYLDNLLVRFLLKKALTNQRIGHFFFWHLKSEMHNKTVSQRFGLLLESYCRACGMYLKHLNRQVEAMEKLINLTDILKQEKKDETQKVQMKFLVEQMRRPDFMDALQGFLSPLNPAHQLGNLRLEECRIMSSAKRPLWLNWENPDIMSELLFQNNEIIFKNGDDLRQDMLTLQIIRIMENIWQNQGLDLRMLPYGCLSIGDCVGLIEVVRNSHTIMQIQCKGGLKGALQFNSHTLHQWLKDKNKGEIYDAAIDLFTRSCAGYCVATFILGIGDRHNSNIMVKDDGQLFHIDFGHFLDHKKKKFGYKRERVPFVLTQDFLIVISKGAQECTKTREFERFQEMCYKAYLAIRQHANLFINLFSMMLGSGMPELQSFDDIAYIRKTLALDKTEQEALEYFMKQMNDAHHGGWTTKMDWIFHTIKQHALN
T1 sequence (P42338 whole entry, canonical isoform): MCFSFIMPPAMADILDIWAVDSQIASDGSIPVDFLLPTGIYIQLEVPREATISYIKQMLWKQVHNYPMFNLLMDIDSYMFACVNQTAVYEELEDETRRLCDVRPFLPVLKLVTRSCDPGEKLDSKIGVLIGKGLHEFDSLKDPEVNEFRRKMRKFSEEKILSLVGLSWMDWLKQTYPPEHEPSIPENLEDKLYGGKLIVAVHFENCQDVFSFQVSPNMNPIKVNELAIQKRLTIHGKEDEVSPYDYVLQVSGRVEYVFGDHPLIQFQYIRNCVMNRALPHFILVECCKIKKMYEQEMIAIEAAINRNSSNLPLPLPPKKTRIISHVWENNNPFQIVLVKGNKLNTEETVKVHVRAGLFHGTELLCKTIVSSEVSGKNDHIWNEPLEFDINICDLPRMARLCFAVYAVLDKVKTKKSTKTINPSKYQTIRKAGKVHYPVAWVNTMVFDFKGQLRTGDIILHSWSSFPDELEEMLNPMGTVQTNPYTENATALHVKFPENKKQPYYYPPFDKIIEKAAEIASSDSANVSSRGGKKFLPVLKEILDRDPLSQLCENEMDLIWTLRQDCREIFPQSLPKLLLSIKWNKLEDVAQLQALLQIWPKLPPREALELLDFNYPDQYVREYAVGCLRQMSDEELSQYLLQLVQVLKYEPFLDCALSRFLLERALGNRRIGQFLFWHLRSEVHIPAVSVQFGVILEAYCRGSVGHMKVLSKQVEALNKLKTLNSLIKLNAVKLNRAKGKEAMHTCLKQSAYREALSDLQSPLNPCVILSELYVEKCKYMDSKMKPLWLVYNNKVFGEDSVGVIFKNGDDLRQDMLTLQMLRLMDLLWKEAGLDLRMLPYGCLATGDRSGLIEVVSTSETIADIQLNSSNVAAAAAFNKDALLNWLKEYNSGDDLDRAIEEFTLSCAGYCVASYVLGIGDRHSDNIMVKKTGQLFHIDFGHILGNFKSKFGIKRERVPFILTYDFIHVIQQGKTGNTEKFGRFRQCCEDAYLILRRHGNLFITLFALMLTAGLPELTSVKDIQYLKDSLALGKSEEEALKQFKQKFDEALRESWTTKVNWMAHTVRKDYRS

## Cc1c(Cn2c(C)nn3c(=O)cc(N4CCOC(C)C4)nc23)cccc1C(F)(F)F (single isomer, unassigned; enantiomer 1) [listing 1 of 2 here]
[1]
  Ratio IC50: 6

## CSc1nn2c(=O)cc(N3CCOCC3)nc2n1Cc1cccc(Cl)c1Cl
[2]
  IC50: 1600 nM
[3]
  IC50: 1.6 nM
[4]
  IC50: 500 nM
[5]
  IC50: 31 nM
[1]
  Ratio IC50: 19
[6]
  IC50: 13 nM
[7]; [13]
  EC50: 240 nM

## Cc1c(Cn2c(C)cn3c(=O)cc(N4CCOCC4)nc23)cccc1C(F)(F)F
[3]
  IC50: 1.3 nM
[5]
  IC50: 7.9 nM
[8]
  IC50: 32 µM
[9]
  IC50: 800 nM
[10]
  IC50: > 29000 nM
[11]
  EC50: 9.7 µM

## Cc1c(Cn2c(C)nn3c(=O)cc(N4CCOC(C)C4)nc23)cccc1C(F)(F)F (racemic) [listing 1 of 2 here]
[1]
  Ratio IC50: 6

## Cc1c(Cn2c(C)nn3c(=O)nc(N4CCOCC4)cc23)cccc1C(F)(F)F
[3]
  IC50: 2 nM
[6]
  IC50: 92 nM
[7]; [13]
  EC50: 210 nM
[12]
  clearance: 83 mL/min/kg

## Cc1c(Cn2c(C)nn3c(=O)cc(N4CCOC(C)C4)nc23)cccc1C(F)(F)F (single isomer, unassigned; enantiomer 2) [listing 1 of 2 here]
[1]
  Ratio IC50: > 10

## Cc1nn2c(=O)cc(N3CCOC(C)C3)nc2n1Cc1cccc(Cl)c1Cl (stereo in doubt; 6) [listing 1 of 2 here]
[2]
  IC50: 2500 nM
[3]
  IC50: 25 nM
[4]
  IC50: 7900 nM
[5]
  IC50: 500 nM

## CSc1nn2c(=O)cc(N3CCOC(C)C3)nc2n1Cc1cccc(C(F)(F)F)c1C (stereo not drawn)
[2]
  IC50: 1300 nM
[3]
  IC50: 1 nM
[4]
  IC50: 200 nM
[5]
  IC50: 25 nM
[1]
  Ratio IC50: 6

## Cc1nn2c(=O)cc(N3CCOCC3)nc2n1Cc1cccc(Cl)c1Cl
[2]
  IC50: 630 nM
[3]
  IC50: 1.3 nM
[4]
  IC50: 500 nM
[5]
  IC50: 50 nM
[1]
  Ratio IC50: 6
[6]
  IC50: 34 nM
[7]; [13]
  EC50: 170 nM

## O=c1cc(N2CCOCC2)nc2n(Cc3cccc(Cl)c3Cl)c(C3CC3)nn12
[2]
  IC50: 2500 nM
[3]
  IC50: 2.5 nM
[4]
  IC50: 2500 nM
[5]
  IC50: 130 nM
[1]
  Ratio IC50: 52
[6]
  IC50: 20 nM
[7]; [13]
  EC50: 260 nM

## CSc1nn2c(=O)cc(N3CCOCC3)nc2n1Cc1cccc(C(F)(F)F)c1C
[2]
  IC50: 320 nM
[3]
  IC50: 0.4 nM
[4]
  IC50: 1300 nM
[5]
  IC50: 25 nM
[1]
  Ratio IC50: 6
[6]
  IC50: 5.1 nM
[7]; mda-mb-468
  EC50: Not Active

## Cc1c(Cn2c(C)nn3c(=O)cc(N4CCOC(C)C4)nc23)cccc1C(F)(F)F (racemic) [listing 2 of 2 here]
[2]
  IC50: 400 nM
[3]
  IC50: 1.3 nM
[4]
  IC50: 160 nM
[5]
  IC50: 10 nM
[6]
  IC50: 2.7 nM
[7]; mda-mb-468, read-out: EC50
  EC50: 55 nM

## CSc1nn2c(=O)cc(-c3ccncc3)nc2n1Cc1cccc(Cl)c1Cl
[2]
  IC50: 400 nM
[3]
  IC50: 13 nM
[4]
  IC50: 2000 nM
[5]
  IC50: 79 nM
[1]
  Ratio IC50: 6

## Cc1c(Cn2c(C)nn3c(=O)cc(N4CCOC(C)C4)nc23)cccc1C(F)(F)F (single isomer, unassigned; enantiomer 1) [listing 2 of 2 here]
[2]
  IC50: 1600 nM
[3]
  IC50: 3.1 nM
[4]
  IC50: 790 nM
[5]
  IC50: 63 nM
[6]
  IC50: 7.9 nM
[7]; mda-mb-468, read-out: EC50
  EC50: 310 nM

## Cc1nn2c(=O)cc(N3CCOC(C)C3)nc2n1Cc1cccc(Cl)c1Cl (racemic)
[2]
  IC50: 320 nM
[3]
  IC50: 2 nM
[4]
  IC50: 250 nM
[5]
  IC50: 25 nM

## Cc1c(Cn2c(C)nn3c(=O)cc(N4CCOC(C)C4)nc23)cccc1C(F)(F)F (single isomer, unassigned; enantiomer 2) [listing 2 of 2 here]
[2]
  IC50: 320 nM
[3]
  IC50: 0.3 nM
[4]
  IC50: 60 nM
[5]
  IC50: 4 nM
[6]
  IC50: 0.5 nM
[7]; mda-mb-468, read-out: EC50
  EC50: 13 nM
[8]
  IC50: 6.3 µM
[9]
  IC50: 160 nM
[10]
  IC50: 2500 nM
[11]
  EC50: 2.2 µM

## Cc1nn2c(=O)cc(N3CCOC(C)C3)nc2n1Cc1cccc(Cl)c1Cl (stereo in doubt; 6) [listing 2 of 2 here]
[1]
  Ratio IC50: 20

## Cc1c(Cn2c(C)nn3c(=O)cc(N4CCOCC4)nc23)cccc1C(F)(F)F
[2]
  IC50: 630 nM
[3]
  IC50: 0.6 nM
[4]
  IC50: 790 nM
[5]
  IC50: 20 nM
[1]
  Ratio IC50: 6
[6]
  IC50: 1.5 nM
[7]; [13]
  EC50: 110 nM
[12]
  clearance: 130 mL/min/kg

## Cc1c(Cn2c(C3CC3)nn3c(=O)cc(N4CCOCC4)nc23)cccc1C(F)(F)F
[2]
  IC50: 2500 nM
[3]
  IC50: 1.3 nM
[4]
  IC50: 1600 nM
[5]
  IC50: 40 nM
[1]
  Ratio IC50: 6
[6]
  IC50: 4.1 nM
[7]; [13]
  EC50: 40 nM

## Cc1nn2c(=O)cc(N3CCOC(C)C3)nc2n1Cc1cccc(Cl)c1Cl (single isomer, unassigned; enantiomer 2)
[2]
  IC50: 1000 nM
[3]
  IC50: 1.3 nM
[4]
  IC50: 500 nM
[5]
  IC50: 40 nM
[6]
  IC50: 3.4 nM
[7]; [13]
  EC50: 110 nM
